The list is not random: actives were taken first. Their share in the collection is about 3.7%.
hERG rescue = hERG (human) protection from proarrhythmic block; Q12809; CHO-hERG, FluxOR thallium flux, dofetilide IC70 present; activation (rescue from dofetilide block), less the hit threshold, % at 10 µM; 310,000 tested, 0.51% active;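 active = activation above the mean of controls blocked by dofetilide plus 5 SD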;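 also: thallium influx through hERG after potassium depolarization seen as dye fluorescence rise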
KCNK3 inh = human KCNK3 channel inhibition, primary screen | B-score at 10 µM | O14649 | 340,000 tested, 0.84% active | CHO-KCNK3 thallium flux, FluxOR fluorescence; hits give low values;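 active = B-score under library mean minus 4 SD, starting fluorescence ratio at most library mean plus 5 SD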;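 also: more negative B-score means stronger inhibition of thallium flux through KCNK3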
Target sequence (O14649 whole entry, looked up): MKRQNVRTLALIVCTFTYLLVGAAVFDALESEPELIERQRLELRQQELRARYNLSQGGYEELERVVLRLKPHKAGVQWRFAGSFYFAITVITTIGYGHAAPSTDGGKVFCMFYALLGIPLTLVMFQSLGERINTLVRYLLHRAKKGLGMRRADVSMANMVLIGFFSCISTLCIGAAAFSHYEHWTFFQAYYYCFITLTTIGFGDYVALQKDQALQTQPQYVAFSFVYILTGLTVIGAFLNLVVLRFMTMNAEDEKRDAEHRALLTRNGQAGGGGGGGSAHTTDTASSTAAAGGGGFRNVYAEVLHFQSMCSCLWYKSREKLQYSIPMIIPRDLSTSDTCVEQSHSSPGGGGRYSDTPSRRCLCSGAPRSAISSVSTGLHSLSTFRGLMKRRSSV
KCNQ1 inh = blocks the human KCNQ1 potassium channel. B-score at 10 µM. 310,000 tested, 1.3% active. CHO-K1 KCNQ1, FluxOR thallium flux fluorescence; hits give high values. AID 2642. P51787;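 active = compounds whose thallium flux B-score, printed positive for inhibition, exceeds three library SD while starting fluorescence stays within three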;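 also: channel opened by potassium depolarization with thallium stimulus after 20 min compound exposure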
KCNK9 block = blocks the human KCNK9 two-pore domain potassium channel | Q9NPC2 | HEK293 KCNK9, FluxOR thallium flux fluorescence; hits give low values | B-score at 10 µM | 310,000 tested, 1.2% active | AID 488922;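 active = ratio B-score over 3 SD below the library mean, with starting fluorescence within 5 SD of its mean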;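 also: negative B-score means less thallium flux so channel inhibition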
KCNQ1 pot = potentiators or activators of human KCNQ1 potassium channel | P51787 | CHO-K1 KCNQ1, thallium flux FluxOR fluorescence; hits give high values | B-score at 10 µM | 310,000 tested, 0.35% active | AID 2648;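 active = fluorescence ratio B-score, a plate-corrected score, at least three library SD, with initial intensity B-score within 5 SD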
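Assay system: CHO-K1 cells stably expressing KCNQ1; Medium: assay buffer with matched DMSO; Also added: K+/Tl+ depolarizing stimulus; Dosing: single dose; Timing: dye 90 min, compound 20 min, room temperature; Measured by: kinetic FluxOR thallium fluorescence, 10-s 1-Hz baseline, 110-s post-stimulus read; Read-out: peak-minus-minimum fluorescence over initial fluorescence, negative-control normalized, B-scored.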
Kir21 block = blocks the mouse Kir2.1 inward-rectifier potassium channel | P35561 | 310,000 tested, 0.85% active | B-score at 10 µM | HEK293-Kir2.1, FluxOR thallium flux fluorescence; hits give low values;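 active = fluorescence ratio B-score at or below minus 3 SD of library scores, with starting-brightness B-score within 2 SD, cut at about -4.2 in these data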;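 also: channel flux triggered by added potassium and thallium sulfate stimulus; B-score of peak minus minimum fluorescence over baseline after thallium stimulus; more negative B-score means stronger Kir2.1 block with less thallium influx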
The depositor's hits bear a star.

How did O=C(COc1ccc(Br)cc1Cl)NNC(=O)c1ccccc1 do in these assays?
KCNK3 inh: inactive

Results for CSC1=NC(C(Cl)(Cl)Cl)N=C(c2ccccc2)N1 (stereo not given) ?
hERG rescue: 8.6*; KCNK3 inh: inactive; KCNQ1 inh: inactive; KCNK9 block: inactive; KCNQ1 pot: inactive; Kir21 block: -2

How did O=C(CCN1CCOCC1)Nc1ccccc1 do in these assays?
hERG rescue: 5.1*; KCNK3 inh: inactive; KCNQ1 inh: inactive; KCNK9 block: inactive; KCNQ1 pot: inactive; Kir21 block: -0.7

How did Cc1ccccc1OCCCc1c(C)n[nH]c1C do in these assays?
hERG rescue: -7; KCNK3 inh: inactive; KCNQ1 inh: inactive; KCNK9 block: inactive; KCNQ1 pot: inactive; Kir21 block: -2.2

What do the screens show for `N#CCCN(C(=S)NC(=O)C1CCCCC1)c1ccccc1F`?
KCNK3 inh: inactive

How did CC(=O)c1cccc(N=c2scc(-c3ccc(S(=O)(=O)N4CCOCC4)cc3)n2CCO)c1 do in these assays?
hERG rescue: -17; KCNK3 inh: inactive; KCNQ1 inh: 7*; KCNK9 block: inactive; KCNQ1 pot: inactive; Kir21 block: 0.16

What do the screens show for `CCNc1nc(NC(C)C)nc(N(C#N)CCOc2ccc(Cl)cc2Cl)n1`?
hERG rescue: -6; KCNK3 inh: -11*; KCNQ1 inh: inactive; KCNK9 block: -7.5*; KCNQ1 pot: inactive; Kir21 block: -1.3

How did COc1ccc(S(=O)(=O)N2CCOCC2)cc1NC(=O)CSc1nnc2n1CCCCC2 do in these assays?
KCNK3 inh: inactive

What do the screens show for `CSC(=S)N/N=C/c1ccc(Br)cc1`?
hERG rescue: 19*; KCNK3 inh: inactive; KCNQ1 inh: inactive; KCNK9 block: inactive; KCNQ1 pot: 41*; Kir21 block: 0.26

How did COCCCNC(=O)CSc1nc2ccccc2c(=O)n1CCCN1CCCCC1 do in these assays?
hERG rescue: -1; KCNK3 inh: inactive; KCNQ1 inh: inactive; KCNK9 block: inactive; KCNQ1 pot: inactive; Kir21 block: -1.5

Results for Cc1ccc(C)c(OCCC(=O)OCC(=O)NCc2ccccc2)c1 ?
hERG rescue: -11; KCNK3 inh: inactive; KCNQ1 inh: inactive; KCNK9 block: inactive; KCNQ1 pot: inactive; Kir21 block: 0.03

Results for O=C(CCc1nc2ccccc2c(=O)[nH]1)Nc1cc(Cl)ccc1N1CCCC1 ?
KCNK3 inh: inactive

Results for O=C(c1cccs1)c1ccc(-c2cccs2)s1 ?
hERG rescue: -6; KCNK3 inh: inactive; KCNQ1 inh: inactive; KCNK9 block: -6.8*; KCNQ1 pot: inactive; Kir21 block: -3.7

Results for Cc1c(-c2ccccc2)sc2nc[nH]c(=S)c12 ?
hERG rescue: 30*; KCNK3 inh: inactive; KCNQ1 inh: inactive; KCNK9 block: inactive; KCNQ1 pot: 91*; Kir21 block: 0.39

Results for O=C(NCCS(=O)(=O)N1CCN(c2ccc(F)cc2)CC1)c1ccco1 ?
hERG rescue: -16; KCNK3 inh: inactive; KCNQ1 inh: inactive; KCNK9 block: inactive; KCNQ1 pot: inactive; Kir21 block: 1.1

What do the screens show for `C#CCNC(=O)C1=C[C@H](c2ccc(Br)cc2)C[C@H](OCc2ccc(CO)cc2)O1`?
hERG rescue: -10; KCNK3 inh: inactive; KCNQ1 inh: inactive; KCNK9 block: inactive; KCNQ1 pot: inactive; Kir21 block: -4.8*

How did CC(C)c1ccc(N(CC(=O)NCCCN2CCOCC2)S(=O)(=O)c2ccccc2)cc1 do in these assays?
KCNK3 inh: inactive

What do the screens show for `COC(CNc1ccc([N+](=O)[O-])c(NCC(OC)OC)c1C#N)OC`?
hERG rescue: -1; KCNK3 inh: inactive; KCNQ1 inh: inactive; KCNK9 block: inactive; KCNQ1 pot: inactive; Kir21 block: 0.3

Screens as filed in PubChem.
